According to ChEMBL document CHEMBL1150393, “Evaluation of radiolabeled (hetero)aromatic analogues of N-(2-diethylaminoethyl)-4-iodobenzamide for imaging and targeted radionuclide therapy of melanoma” (J Med Chem, 2008):

Key:
Thyroid gland [1] = experiment: Biodistribution in thyroid of C57BL/6 mouse bearing mouse B16-F0 cells at 0.74 to 0.92 MBq, iv after 72 hrs; type: ADME, organism-based; conditions: in vivo
Outline: (§1)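 [¹²⁵I]-labelled compound given iv by tail vein (0.1 µmol per mouse) to male C57BL6 mice bearing s.c. B16-F0 flank tumours (5 × 10⁵ cells in PBS). Two mice per time point were killed by CO₂, frozen in liquid nitrogen and cut into 40 µm cryosections, eight slices per mouse. Slice radioactivity was read on a multiwire proportional counter, converted to kBq/g and reported as %ID/g.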

Kidney [2] = experiment: Biodistribution in kidney of C57BL/6 mouse bearing mouse B16-F0 cells at 0.74 to 0.92 MBq, iv after 3 hrs; type: ADME, organism-based; conditions: in vivo
Outline: (§2)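 Male C57BL6 mice with s.c. left-flank B16-F0 melanoma (5 × 10⁵ cells in PBS). Two mice per time point frozen in liquid nitrogen after CO₂ sacrifice. Eight 40 µm whole-body cryosections per mouse read by multiwire proportional counter. cpm/mm² converted to kBq/g and expressed as %ID/g.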

Kidney [3] = experiment: Biodistribution in kidney of C57BL/6 mouse bearing mouse B16-F0 cells at 0.74 to 0.92 MBq, iv after 1 hr; type: ADME, organism-based; conditions: in vivo; outline: as §2
[4] = Biodistribution in gall bladder of C57BL/6 mouse bearing mouse B16-F0 cells at 0.74 to 0.92 MBq, iv after 6 hrs; type: ADME, organism-based; conditions: in vivo; outline: as §2
Brain [5] = experiment: Biodistribution in brain of C57BL/6 mouse bearing mouse B16-F0 cells at 0.74 to 0.92 MBq, iv after 6 hrs; type: ADME, organism-based; conditions: in vivo; outline: as §2
[6] = Biodistribution in uvea of C57BL/6 mouse bearing mouse B16-F0 cells at 0.74 to 0.92 MBq, iv after 24 hrs; type: ADME, organism-based, Uveal tract; conditions: in vivo; outline: as §1
[7] = Ratio of drug level in tumor to brain of C57BL/6 mouse bearing mouse B16-F0 cells at 0.74 to 0.92 MBq, iv after 6 hrs; type: ADME, organism-based; conditions: in vivo
Outline: (§3)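 Tumour and organ radioactive concentrations came from whole-body cryosection counting (40 µm slices, eight per mouse, two mice per time) after tail-vein injection of the [¹²⁵I]-labelled compound (0.1 µmol) into male C57BL6 mice bearing s.c. B16-F0 melanoma. Each value is the ratio of the tumour concentration to the organ concentration.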

Muscle tissue = experiment: Biodistribution in muscle of C57BL/6 mouse bearing mouse B16-F0 cells at 0.74 to 0.92 MBq, iv after 1 hr; type: ADME, organism-based; conditions: in vivo; outline: as §2
Blood = experiment: Biodistribution in blood of C57BL/6 mouse bearing mouse B16-F0 cells at 0.74 to 0.92 MBq, iv after 6 hrs; type: ADME, organism-based; conditions: in vivo; outline: as §2
[8] = Biodistribution in intestinal content of C57BL/6 mouse bearing mouse B16-F0 cells at 0.74 to 0.92 MBq, iv after 6 hrs; type: ADME, organism-based; conditions: in vivo; outline: as §2
[9] = Ratio of drug level in tumor to lung of C57BL/6 mouse bearing mouse B16-F0 cells at 0.74 to 0.92 MBq, iv after 1 hr; type: ADME, organism-based; conditions: in vivo; outline: as §3
[10] = Biodistribution in uvea of C57BL/6 mouse bearing mouse B16-F0 cells at 0.74 to 0.92 MBq, iv after 3 hrs; type: ADME, organism-based, Uveal tract; conditions: in vivo; outline: as §1
[11] = Ratio of drug level in tumor to lung of C57BL/6 mouse bearing mouse B16-F0 cells at 0.74 to 0.92 MBq, iv after 3 hrs; type: ADME, organism-based; conditions: in vivo; outline: as §3
[12] = Biodistribution in tumor of C57BL/6 mouse bearing mouse B16-F0 cells at 0.74 to 0.92 MBq, iv after 72 hrs; type: ADME, organism-based, Neoplasm; conditions: in vivo; outline: as §1
Pancreas [13] = experiment: Biodistribution in pancreas of C57BL/6 mouse bearing mouse B16-F0 cells at 0.74 to 0.92 MBq, iv after 3 hrs; type: ADME, organism-based; conditions: in vivo; outline: as §2
Thyroid gland [14] = experiment: Biodistribution in thyroid of C57BL/6 mouse bearing mouse B16-F0 cells at 0.74 to 0.92 MBq, iv after 24 hrs; type: ADME, organism-based; conditions: in vivo; outline: as §1
Liver = experiment: Biodistribution in liver of C57BL/6 mouse bearing mouse B16-F0 cells at 0.74 to 0.92 MBq, iv after 1 hr; type: ADME, organism-based; conditions: in vivo; outline: as §2
Lung = experiment: Biodistribution in lung of C57BL/6 mouse bearing mouse B16-F0 cells at 0.74 to 0.92 MBq, iv after 3 hrs; type: ADME, organism-based; conditions: in vivo; outline: as §2
Brain [15] = experiment: Biodistribution in brain of C57BL/6 mouse bearing mouse B16-F0 cells at 0.74 to 0.92 MBq, iv after 3 hrs; type: ADME, organism-based; conditions: in vivo; outline: as §2
[16] = Biodistribution in tumor of C57BL/6 mouse bearing mouse B16-F0 cells at 0.74 to 0.92 MBq, iv after 1 hr; type: ADME, organism-based, Neoplasm; conditions: in vivo; outline: as §1
Brain [17] = experiment: Biodistribution in brain of C57BL/6 mouse bearing mouse B16-F0 cells at 0.74 to 0.92 MBq, iv after 1 hr; type: ADME, organism-based; conditions: in vivo; outline: as §2
[18] = Partition coefficient, log P in phosphate buffer solution at pH 7.4; type: physicochemical
Outline: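 Shake-flask partition: 50 µM [¹²⁵I]-labelled compound in phosphate buffer pH 7.4 was mixed with 2 mL n-octanol. Each phase was γ-counted, P was taken as the octanol/buffer activity ratio, and log P was reported.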

Thyroid gland [19] = experiment: Biodistribution in thyroid of C57BL/6 mouse bearing mouse B16-F0 cells at 0.74 to 0.92 MBq, iv after 1 hr; type: ADME, organism-based; conditions: in vivo; outline: as §1
[20] = Biodistribution in gall bladder of C57BL/6 mouse bearing mouse B16-F0 cells at 0.74 to 0.92 MBq, iv after 3 hrs; type: ADME, organism-based; conditions: in vivo; outline: as §2
Spleen = experiment: Biodistribution in spleen of C57BL/6 mouse bearing mouse B16-F0 cells at 0.74 to 0.92 MBq, iv after 1 hr; type: ADME, organism-based; conditions: in vivo; outline: as §1
[21] = Biodistribution in intestinal content of C57BL/6 mouse bearing mouse B16-F0 cells at 0.74 to 0.92 MBq, iv after 1 hr; type: ADME, organism-based; conditions: in vivo; outline: as §2
Pancreas [22] = experiment: Biodistribution in pancreas of C57BL/6 mouse bearing mouse B16-F0 cells at 0.74 to 0.92 MBq, iv after 6 hrs; type: ADME, organism-based; conditions: in vivo; outline: as §2
[23] = Biodistribution in intestinal content of C57BL/6 mouse bearing mouse B16-F0 cells at 0.74 to 0.92 MBq, iv after 24 hrs; type: ADME, organism-based; conditions: in vivo; outline: as §2
[24] = Biodistribution in Stomach content of C57BL/6 mouse bearing mouse B16-F0 cells at 0.74 to 0.92 MBq, iv after 72 hrs; type: ADME, organism-based; conditions: in vivo; outline: as §2

SMILES | Drug uptake (Kidney [2]) [% ID/g] | Drug uptake (Kidney [3]) [% ID/g] | Drug uptake [4] [% ID/g] | Drug uptake [6] [% ID/g] | Drug uptake (Muscle tissue) [% ID/g] | Drug uptake (Blood) [% ID/g] | Drug uptake [8] [% ID/g] | Ratio [9] | Drug uptake [10] [% ID/g] | Ratio [11] | Drug uptake [12] [% ID/g] | Drug uptake (Thyroid gland [14]) [% ID/g] | Drug uptake (Liver) [% ID/g] | Drug uptake (Lung) [% ID/g] | Drug uptake (Brain [15]) [% ID/g] | Drug uptake [16] [% ID/g] | Drug uptake (Brain [17]) [% ID/g] | logD [18] | Drug uptake (Spleen) [% ID/g] | Drug uptake [21] [% ID/g] | other results
CCN(CC)CCNC(=O)c1ccc([125I])nc1.Cl.Cl | 3.26 | 6.08 | 4.9 | 6.07 | 1.48 | 3.71 | 2.98 | 2.04 | 12.69 | 2.34 | 0.9 | 111.3 | 5.14 | 3.96 | 0.22 | 15.5 | 0.64 | -0.29 | 5.44 | 13.44 | Drug uptake (Thyroid gland [1]): 178.8 % ID/g; Drug uptake (Brain [5]): 0.12 % ID/g; Ratio [7]: 58.08; Drug uptake (Pancreas [13]): 2.53 % ID/g; Drug uptake (Thyroid gland [19]): 25.29 % ID/g; Drug uptake [20]: 6.78 % ID/g; Drug uptake (Pancreas [22]): 2.27 % ID/g
CCN(CC)CCNC(=O)c1ccc2cncc([125I])c2n1.Cl.Cl | 1.51 | 4.01 | 28.67 | 10 | 0.86 | 1.36 | 43.48 | 9.86 | 20.3 | 7.41 | 3.3 | 115.66 | 3.92 | 1.87 |  | 23.2 | 0.35 | 0.51 | 5.38 | 32.83 | Drug uptake [23]: 0.82 % ID/g; Drug uptake [24]: 2.13 % ID/g; Drug uptake (Thyroid gland [19]): 20.16 % ID/g; Drug uptake [20]: 41.51 % ID/g
CCN(CC)CCNC(=O)c1ccc2cc([125I])ccc2c1.Cl | 5.65 | 13.3 |  | 12.28 | 1.92 | 1.74 | 18.72 | 1.1 | 13.9 | 2.57 | 1.5 |  | 9.46 | 4.43 | 0.78 | 13 | 4.37 | 1.33 | 9.7 | 7.82 | Drug uptake (Brain [5]): 0.25 % ID/g; Ratio [7]: 35.8; Drug uptake (Pancreas [13]): 8.19 % ID/g
CCN(CC)CCNC(=O)c1cnc2cc([125I])ccc2n1.Cl.Cl | 9.3 | 16.46 | 33.38 | 32.44 | 2.04 | 3.09 |  | 2.17 | 24.79 | 4.87 | 12.5 | 94.22 | 13.18 | 5.68 | 1.03 | 17 | 2.34 | 1.12 | 14.21 | 15.22 | Drug uptake [24]: 2.23 % ID/g
CCN(CC)CCNC(=O)c1cc2cc([125I])ccc2o1.Cl | 3.09 | 6.5 |  | 9.95 | 0.96 | 1.28 | 135.67 | 1.72 | 20.11 | 5.9 | 2 | 30.38 | 6.44 | 1.92 | 0.24 | 8.8 | 1.46 | 1.57 | 10.68 | 182.62 | Drug uptake [23]: 2.33 % ID/g; Drug uptake (Thyroid gland [1]): 15.7 % ID/g; Drug uptake (Thyroid gland [19]): 16.78 % ID/g
